Laboratory results as given in ChEMBL document CHEMBL5230166, “Novel quinoline-piperazine hybrids: the design, synthesis and evaluation of antibacterial and antituberculosis properties” (RSC Med Chem, 2023).
In brackets after ≈: the same amount, converted by molar mass.

Tests used:
HepG2 [1] = experiment: Cytotoxicity against human HepG2 cells assessed as inhibition of cell growth upto 32 ug/ml; type: toxicity, cell-based; details: dose < 32 µg/ml
In short: (§1)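 MTT proliferation assay on HEK293 (normal embryonic kidney) or HepG2 (liver cancer) cells. Cells are seeded at 10000 cells/well and adhered at 37 °C, 5% CO₂. Compounds are tested at 64 to 1 µg/mL (143 to 4.6 µM) in triplicate, with a DMSO vehicle control. Incubation is 48 h, followed by MTT (1 mg/mL) for 3 h at 37 °C.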

Klebsiella pneumoniae = experiment: Antibacterial activity against clinical isolate Klebsiella pneumoniae AB 356 assessed as inhibition of bacterial growth incubated for 22 to 24 hrs; type: functional; details: time 22-24 hrs
A549 [2] = experiment: Cytotoxicity against human A549 cells assessed as cell viability at 143 uM relative to control; details: a549, 143 µM
Acinetobacter baumannii = experiment: Antibacterial activity against clinical isolate Acinetobacter baumannii BAA 747 assessed as inhibition of bacterial growth incubated for 22 to 24 hrs; type: functional; details: time 22-24 hrs
Enterococcus faecium = experiment: Antibacterial activity against Enterococcus faecium ATCC 49624 assessed as inhibition of bacterial growth incubated for 22 to 24 hrs; type: functional; details: time 22-24 hrs
In short: (§2)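 Broth MIC referenced to an earlier protocol. Inocula come from mid-log cultures sub-cultured on soybean casein digest agar, adjusted to McFarland (~10⁸ CFU/mL), then diluted to ~10⁵ CFU/mL. Compounds and controls are serially diluted from 64 to 0.03 µg/mL. Tested in triplicate, read after 22–24 h at 37 °C. MIC is the lowest concentration with no visible growth.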

HEK293 [3] = experiment: Cytotoxicity against HEK293 cells assessed as cell viability at 143 uM relative to control; details: human, hek293, 143 µM
Staphylococcus aureus [4] = experiment: Antibacterial activity against methicillin sensitive Staphylococcus aureus ATCC 29213 assessed as inhibition of bacterial growth incubated for 22 to 24 hrs; type: functional; details: time 22-24 hrs; in short: as §2
Staphylococcus aureus [5] = experiment: Antibacterial activity against methicillin resistant Staphylococcus aureus ATCC 33591 assessed as inhibition of bacterial growth incubated for 22 to 24 hrs; type: functional; details: time 22-24 hrs
In short: (§3)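 Broth microdilution MIC. Strains were subcultured on Soybean Casein Digest Agar, and inocula were taken from mid-log culture, adjusted to McFarland (~10⁸ CFU/mL), then diluted to ~10⁵ CFU/mL. Serial dilutions ran from 64 to 0.03 µg/mL. Plates were incubated 22–24 h at 37 °C, in triplicate. MIC was the lowest concentration with no visible growth.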

HEK293 [6] = experiment: Cytotoxicity against HEK293 cells assessed as inhibition of cell growth upto 64 ug/ml; type: toxicity, cell-based; details: human, dose < 64 µg/ml
[7] = Cytotoxicity against human A549 cells assessed as inhibition of cell growth at 64 ug/ml relative to control; type: toxicity, cell-based; details: at 64 µg/mL, read-out: Activity
In short: (§4)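 MTT proliferation assay. A549 cells are seeded at 10000 cells/well and allowed to adhere at 37 °C, 5% CO₂. Compounds are added at 64 to 1 µg/mL (143 to 4.6 µM) in triplicate, with a DMSO vehicle control. Incubation is 24 h, then MTT (1 mg/mL) is added for 3 h at 37 °C.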

A549 [8] = experiment: Cytotoxicity against human A549 cells assessed as inhibition of cell growth upto 32 ug/ml; type: toxicity, cell-based; details: dose < 32 µg/ml; in short: as §4
[9] = tested on: Mycobacterium tuberculosis; experiment: Antibacterial activity against Mycobacterium tuberculosis H37Rv ATCC 25618 assessed as inhibition of bacterial growth incubated for 2 days by CLSI protocol based broth microdilution method; type: functional; details: H37Rv ATCC 25618, 48 h, time 2 day
Escherichia coli = experiment: Antibacterial activity against clinical isolate Escherichia coli AB 117 assessed as inhibition of bacterial growth incubated for 22 to 24 hrs; type: functional; details: time 22-24 hrs
HepG2 [10] = experiment: Cytotoxicity against human HepG2 cells assessed as cell viability at 143 uM relative to control; details: hepg2, 143 µM
[11] = Cytotoxicity against human HepG2 cells assessed as inhibition of cell growth at 64 ug/ml relative to control; type: toxicity, cell-based; details: at 64 µg/mL, read-out: Activity; in short: as §1
Pseudomonas aeruginosa = experiment: Antibacterial activity against clinical isolate Pseudomonas aeruginosa AB 645 assessed as inhibition of bacterial growth incubated for 22 to 24 hrs; type: functional; details: time 22-24 hrs
[12] = tested on: Staphylococcus epidermidis; experiment: Antibacterial activity against clinical isolate methicillin resistant Staphylococcus epidermidis AB 735 assessed as inhibition of bacterial growth incubated for 22 to 24 hrs; type: functional; details: time 22-24 hrs
Enterococcus faecalis = experiment: Antibacterial activity against vancomycin resistant Enterococcus faecalis ATCC 700802 assessed as inhibition of bacterial growth incubated for 22 to 24 hrs; type: functional; details: time 22-24 hrs; in short: as §3
[13] = tested on: Mycolicibacterium smegmatis; experiment: Antibacterial activity against Mycobacterium smegmatis ATCC 607 assessed as inhibition of bacterial growth incubated for 2 days by CLSI protocol based broth microdilution method; type: functional; details: ATCC 607, 48 h, time 2 day
In short: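 CLSI broth microdilution in Middlebrook 7H9 with 10% ADC. Compounds are dissolved in DMSO at 4.0 mg/mL (stock) and serially diluted from 64 to 0.015 µg/mL. Inoculum is ~10⁵ CFU/mL, checked by plating on 7H11 agar. Rifampin and levofloxacin are positive controls; drug-free broth with DMSO is the negative control. Growth inhibition is read after 2 days at 37 °C as MIC.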

Moraxella catarrhalis = experiment: Antibacterial activity against Moraxella catarrhalis ATCC 25238 assessed as inhibition of bacterial growth incubated for 22 to 24 hrs; type: functional; details: time 22-24 hrs; in short: as §2

With `COc1ccc2nc(CN3CCN(S(=O)(=O)c4ccccc4F)CC3)cc(OC)c2c1` the Activity (HepG2 [1]) was “Non-Toxic”, the MIC (Klebsiella pneumoniae) was > 64 µg/mL and the viability (A549 [2]) was 91.1%. For the same compound, the MIC (Acinetobacter baumannii) was > 64 µg/mL, the MIC (Enterococcus faecium) was 2 µg/mL (≈ 4.49 µM) and the viability (HEK293 [3]) was 100.8%. The MIC (Staphylococcus aureus [4]) was 0.03 µg/mL (≈ 0.0673 µM), the MIC (Staphylococcus aureus [5]) was 8 µg/mL (≈ 18 µM) and the Activity (HEK293 [6]) was “Non-Toxic”. For the same compound, the inhibition at 64 ug/ml [7] was < 12%, the Activity (A549 [8]) was “Non-Toxic” and the MIC [9] was 0.063 µg/mL (≈ 0.141 µM). For the same compound, the MIC (Escherichia coli) was 8 µg/mL (≈ 18 µM), the viability (HepG2 [10]) was 97.7% and the inhibition at 64 ug/ml [11] was < 12%. For the same compound, the MIC (Pseudomonas aeruginosa) was > 64 µg/mL, the MIC [12] was 32 µg/mL (≈ 71.8 µM) and the MIC (Enterococcus faecalis) was 1 µg/mL (≈ 2.24 µM). It also gave an MIC [13] of 0.031 µg/mL (≈ 0.0696 µM) and an MIC (Moraxella catarrhalis) of 0.06 µg/mL (≈ 0.135 µM).
For `COc1ccc2nc(CN3CCN(S(=O)(=O)c4ccccc4C(F)(F)F)CC3)cc(OC)c2c1`, the MIC (Klebsiella pneumoniae) was > 64 µg/mL, the MIC (Acinetobacter baumannii) was > 64 µg/mL and the MIC (Enterococcus faecium) was 8 µg/mL (≈ 16.1 µM). For the same compound, the MIC (Staphylococcus aureus [4]) was 4 µg/mL (≈ 8.07 µM), the MIC (Staphylococcus aureus [5]) was 32 µg/mL (≈ 64.6 µM) and the MIC [9] was > 64 µg/mL. The MIC (Escherichia coli) was 16 µg/mL (≈ 32.3 µM), the MIC (Pseudomonas aeruginosa) was > 64 µg/mL and the MIC [12] was 16 µg/mL (≈ 32.3 µM). For the same compound, the MIC (Enterococcus faecalis) was 64 µg/mL (≈ 129 µM), the MIC [13] was > 64 µg/mL and the MIC (Moraxella catarrhalis) was 1 µg/mL (≈ 2.02 µM).
With `COc1ccc(C(=O)N2CCN(Cc3cc(OC)c4cc(F)ccc4n3)CC2)cc1` the MIC (Klebsiella pneumoniae) was > 64 µg/mL, the MIC (Acinetobacter baumannii) was > 64 µg/mL and the MIC (Enterococcus faecium) was > 64 µg/mL. For the same compound, the MIC (Staphylococcus aureus [4]) was > 64 µg/mL, the MIC (Staphylococcus aureus [5]) was > 64 µg/mL and the MIC [9] was > 64 µg/mL. The MIC (Escherichia coli) was > 64 µg/mL, the MIC (Pseudomonas aeruginosa) was > 64 µg/mL and the MIC [12] was > 64 µg/mL. The MIC (Enterococcus faecalis) was > 64 µg/mL, the MIC [13] was > 64 µg/mL and the MIC (Moraxella catarrhalis) was > 64 µg/mL.
For `COc1cc(CN2CCN(C(=O)c3ccccc3F)CC2)nc2ccc(F)cc12`, the MIC (Klebsiella pneumoniae) was > 64 µg/mL, the MIC (Acinetobacter baumannii) was > 64 µg/mL and the MIC (Enterococcus faecium) was > 64 µg/mL. For the same compound, the MIC (Staphylococcus aureus [4]) was > 64 µg/mL, the MIC (Staphylococcus aureus [5]) was > 64 µg/mL and the MIC [9] was > 64 µg/mL. For the same compound, the MIC (Escherichia coli) was > 64 µg/mL, the MIC (Pseudomonas aeruginosa) was > 64 µg/mL and the MIC [12] was > 64 µg/mL. The MIC (Enterococcus faecalis) was > 64 µg/mL, the MIC [13] was > 64 µg/mL and the MIC (Moraxella catarrhalis) was > 64 µg/mL.
With `COc1ccc2nc(CN3CCN(S(=O)(=O)c4c(F)c(F)c(F)c(F)c4F)CC3)cc(OC)c2c1` the MIC (Klebsiella pneumoniae) was > 64 µg/mL, the MIC (Acinetobacter baumannii) was > 64 µg/mL and the MIC (Enterococcus faecium) was > 64 µg/mL. For the same compound, the MIC (Staphylococcus aureus [4]) was > 64 µg/mL, the MIC (Staphylococcus aureus [5]) was > 64 µg/mL and the MIC [9] was > 64 µg/mL. The MIC (Escherichia coli) was > 64 µg/mL, the MIC (Pseudomonas aeruginosa) was > 64 µg/mL and the MIC [12] was > 64 µg/mL. The MIC (Enterococcus faecalis) was > 64 µg/mL, the MIC [13] was > 64 µg/mL and the MIC (Moraxella catarrhalis) was > 64 µg/mL.
In the case of `COc1ccc2nc(CN3CCN(C(=O)c4ccc(Cl)c(Cl)c4)CC3)cc(OC)c2c1`, the MIC (Klebsiella pneumoniae) is reported as > 64 µg/mL, the MIC (Acinetobacter baumannii) is reported as > 64 µg/mL and the MIC (Enterococcus faecium) is reported as > 64 µg/mL. The MIC (Staphylococcus aureus [4]) was > 64 µg/mL, the MIC (Staphylococcus aureus [5]) was > 64 µg/mL and the MIC [9] was > 64 µg/mL. The MIC (Escherichia coli) was > 64 µg/mL, the MIC (Pseudomonas aeruginosa) was > 64 µg/mL and the MIC [12] was > 64 µg/mL. For the same compound, the MIC (Enterococcus faecalis) was > 64 µg/mL, the MIC [13] was > 64 µg/mL and the MIC (Moraxella catarrhalis) was 64 µg/mL (≈ 139 µM).
With `COc1ccc2nc(CN3CCN(C(=O)c4ccccc4OC)CC3)cc(OC)c2c1` the MIC (Klebsiella pneumoniae) was > 64 µg/mL, the MIC (Acinetobacter baumannii) was > 64 µg/mL and the MIC (Enterococcus faecium) was > 64 µg/mL. For the same compound, the MIC (Staphylococcus aureus [4]) was > 64 µg/mL, the MIC (Staphylococcus aureus [5]) was > 64 µg/mL and the MIC [9] was > 64 µg/mL. For the same compound, the MIC (Escherichia coli) was > 64 µg/mL, the MIC (Pseudomonas aeruginosa) was > 64 µg/mL and the MIC [12] was > 64 µg/mL. For the same compound, the MIC (Enterococcus faecalis) was > 64 µg/mL, the MIC [13] was > 64 µg/mL and the MIC (Moraxella catarrhalis) was > 64 µg/mL.
In the case of `COc1ccc2nc(CN3CCN(S(=O)(=O)c4ccc(F)cc4)CC3)cc(OC)c2c1`, the MIC (Klebsiella pneumoniae) is reported as > 64 µg/mL, the MIC (Acinetobacter baumannii) is reported as > 64 µg/mL and the MIC (Enterococcus faecium) is reported as > 64 µg/mL. For the same compound, the MIC (Staphylococcus aureus [4]) was > 64 µg/mL, the MIC (Staphylococcus aureus [5]) was > 64 µg/mL and the MIC [9] was > 64 µg/mL. The MIC (Escherichia coli) was > 64 µg/mL, the MIC (Pseudomonas aeruginosa) was > 64 µg/mL and the MIC [12] was > 64 µg/mL. The MIC (Enterococcus faecalis) was > 64 µg/mL, the MIC [13] was > 64 µg/mL and the MIC (Moraxella catarrhalis) was > 64 µg/mL.
With `COc1ccc2nc(CN3CCN(C(=O)C4CCC4)CC3)cc(OC)c2c1` the MIC (Klebsiella pneumoniae) was > 64 µg/mL, the MIC (Acinetobacter baumannii) was > 64 µg/mL and the MIC (Enterococcus faecium) was > 64 µg/mL. The MIC (Staphylococcus aureus [4]) was > 64 µg/mL, the MIC (Staphylococcus aureus [5]) was > 64 µg/mL and the MIC [9] was > 64 µg/mL. For the same compound, the MIC (Escherichia coli) was > 64 µg/mL, the MIC (Pseudomonas aeruginosa) was > 64 µg/mL and the MIC [12] was > 64 µg/mL. For the same compound, the MIC (Enterococcus faecalis) was > 64 µg/mL, the MIC [13] was > 64 µg/mL and the MIC (Moraxella catarrhalis) was 2 µg/mL (≈ 5.41 µM).
